{"source": "PubChem BioAssay AID1885", "about": "(Broad Institute, 2009)", "note": "Out of some 300,000 compounds screened, about 4,400 (1.5%) were called active. Only a selection was taken, and actives are over-represented in it overall. Unmarked numbers belong to inactive results.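 The calls were made as follows: active = mean inhibition across valid replicates above about 55% (limit read from the data); inconclusive = mean below that limit but half or more replicates reach it; inactive = mean below it, under half of replicates reach it.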", "data": [{"experiment": "Trypanosoma cruzi replication blockers in host cells – luminescence, NIH3T3 host cells, primary screen (AID 1885);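 also: signal also drops with host cell toxicity which is not excluded here; 0% = plate median of DMSO wells and 100% = zero luminescence signal; higher percent means less beta-gal luminescence so fewer parasites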", "conditions": "T. cruzi beta-gal in NIH3T3, luminescence, 90 h; active compounds read high; concentration not given here", "outline": "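System: NIH/3T3 fibroblasts plus reporter T. cruzi. Medium: DMEM plus 2% FBS. Probe or stimulus: 5000 reporter trypomastigotes per well. Compound: single 50 nL compound addition per well in DMSO. Incubation: co-culture of at least 90 h after 3 h attachment. Detection: GalScreen β-gal luminescence, detergent lysis, 60 min. Evaluation: parasite load inhibition, %.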", "values": [{"smiles": "CCC(=O)Nc1ccc(C(=O)Nc2cccc(OC)c2)cc1", "inhibition": "-19%"}, {"smiles": "Cc1ccc(-c2ccc(/C=N/NC(=O)CN3CCOCC3)o2)cc1[N+](=O)[O-]", "inhibition": "-11.4%"}, {"smiles": "COc1ccc(C2=NN(C(C)=O)C(c3ccccc3)C2)cc1", "note": "(stereo not given)", "inhibition": "-1.39%"}, {"smiles": "COc1ccc(OC)c(NC(=O)c2ccc3c(c2)C(=O)N(c2ccc(OC(C)=O)cc2)C3=O)c1", "inhibition": "-18%"}, {"smiles": "O=C(NCC(c1ccco1)N1CCc2ccccc21)c1cccc(F)c1", "note": "(stereo not given)", "inhibition": "-6.59%"}, {"smiles": "CCOc1ccc(NC(=O)CCC(=O)N/N=C/c2ccc([N+](=O)[O-])s2)cc1", "inhibition": "50.6%"}, {"smiles": "COc1ccc(C2CC(c3ccccc3)=NN2C(=O)c2ccc(Cl)c([N+](=O)[O-])c2)cc1", "note": "(stereo not given)", "inhibition": "54.8% (active)"}, {"smiles": "COc1ccccc1/C=N/Nc1nc(C)c(C(C)=O)s1", "inhibition": "6.16%"}, {"smiles": "CCCc1nc(NCc2ccc3c(c2)OCO3)c2nnn(Cc3ccccc3Cl)c2n1", "inhibition": "11.9%"}, {"smiles": "COc1ccc(NC(=O)N2CCCC(C(=O)Nc3ccccc3OC)C2)cc1", "note": "(stereo not given)", "inhibition": "-10.9%"}, {"smiles": "Fc1ccccc1COc1ccccc1CNCc1ccncc1", "inhibition": "65.1% (active)"}, {"smiles": "CCCCN(C(=O)c1ccc(S(=O)(=O)N2CCOCC2)cc1)C1CCS(=O)(=O)C1", "note": "(stereo not given)", "inhibition": "-3.57%"}, {"smiles": "COC(=O)C1(C)NC(c2ccc(F)cc2)C2C(=O)N(c3ccccc3)C(=O)C21", "note": "(stereo not given)", "inhibition": "-17.7%"}, {"smiles": "CC(C)(C)S(=O)(=O)c1ccccc1-c1noc(-c2ccccc2)c1C(N)=O", "inhibition": "-8.06%"}, {"smiles": "CCOC(=O)c1ccc(NC(=O)c2ccc(NC(=O)C3CCCO3)cc2)cc1", "note": "(stereo not given)", "inhibition": "3.02%"}, {"smiles": "Cc1nnc(SCC(=O)N2c3ccccc3C(C)(c3ccc(Cl)cc3)CC2(C)C)s1", "note": "(stereo not given)", "inhibition": "37.3%"}, {"smiles": "CN(C)CCCN(C(=O)c1ccc(S(=O)(=O)N2CCCc3ccccc32)cc1)c1nc2ccc(F)cc2s1", "inhibition": "22.9%"}, {"smiles": "Cc1ccc(NC(=O)c2cnc(SCC(=O)NCC3CCCO3)n(C)c2=O)cc1", "note": "(stereo not given)", "inhibition": "-7.14%"}, {"smiles": "CN1CCN(c2ccc(NC(=O)c3ccccc3)cc2)CC1", "inhibition": "-2.93%"}, {"smiles": "COc1ccccc1NS(=O)(=O)c1ccc(C(=O)N2CCN(c3ccccc3O)CC2)cc1", "inhibition": "0.881%"}, {"smiles": "COc1ccc(CN2CCCC(C(=O)c3ccc(Cl)cc3)C2)cc1Cn1cncn1", "note": "(stereo not given)", "inhibition": "67.8% (active)"}, {"smiles": "Oc1c(CN2CCN(c3ccc(F)cc3)CC2)cc(Cl)c2cccnc12", "inhibition": "59.9% (active)"}, {"smiles": "N#Cc1ccc(-c2ccc(Cl)cc2)nc1Oc1ccc(F)cc1", "inhibition": "14.3%"}, {"smiles": "O=S(=O)(NC1CCCCC1N1CCN(c2ccccc2F)CC1)c1ccccc1", "note": "(stereo not given)", "inhibition": "20.8%"}, {"smiles": "O=C(NCc1ccccc1)C1=C[C@@H](c2ccc(C(F)(F)F)cc2)C[C@@H](OCc2ccc(CO)cc2)O1", "inhibition": "63% (active)"}, {"smiles": "CC(C)(C)c1cc(C(=O)N/N=C/c2ccc([N+](=O)[O-])s2)n[nH]1", "inhibition": "57.6% (active)"}, {"smiles": "COc1cc(-c2cc(C(=O)OCC(=O)Nc3ccc4c(c3)OCO4)c3ccccc3n2)cc(OC)c1OC", "inhibition": "5.72%"}, {"smiles": "Cc1cc(=O)oc2cc(OCCC[n+]3ccccc3)ccc12", "inhibition": "1.14%"}, {"smiles": "Cc1nc(N=C(N)N)nc2c(C)cccc12", "inhibition": "56.5% (active)"}, {"smiles": "COCCN1C(=O)N(c2ccc(Cl)cc2)C(=O)C1CC(=O)Nc1cc(OC)cc(OC)c1", "note": "(stereo not given)", "inhibition": "-12.9%"}, {"smiles": "COc1ccc(/C=C/C(=O)NC(=S)NN2CCCCC2c2cccnc2)cc1", "note": "(stereo not given)", "inhibition": "42.1%"}, {"smiles": "O=C(COC(=O)c1ncc(Cl)c(Cl)c1Cl)NCc1cccs1", "inhibition": "-17.6%"}, {"smiles": "O=C1CN(C(=O)COc2c(Cl)cccc2Cl)c2ccccc2N1", "inhibition": "-8.97%"}, {"smiles": "Cc1cccnc1NC(=O)c1cccc(S(=O)(=O)N2CCN(c3ccc(F)cc3)CC2)c1", "inhibition": "13.5%"}, {"smiles": "CCOc1ccc(S(=O)(=O)N2CCC(C(=O)OCc3ccc(OC)cc3)CC2)cc1", "inhibition": "-1.31%"}, {"smiles": "CC(C)(C)NCCCOc1ccc(Cl)cc1C(C)(C)C", "inhibition": "33.9%"}, {"smiles": "CCn1c(/C=C/c2ccc([N+](=O)[O-])o2)nc2ccccc2c1=O", "inhibition": "85.9% (active)"}, {"smiles": "COc1ccc(C(=O)N(CCN2CCOCC2)CC(=O)NC2CCCC2)cc1OC", "inhibition": "-3.29%"}, {"smiles": "CC(=O)Nc1ccc(NC(=O)CSC2=NS(=O)(=O)c3ccccc3N2)cc1", "inhibition": "0.486%"}, {"smiles": "COc1ccc(NC(=O)CCNC(=O)Cn2cnc3sc4c(c3c2=O)CCCC4)cc1OC", "inhibition": "-2.4%"}, {"smiles": "Cc1cccc2cc(CN(Cc3cccs3)C(=S)NCc3ccco3)c(=O)[nH]c12", "inhibition": "18.3%"}, {"smiles": "CN1CCN(c2ccc(NC(=O)c3ccc4c(c3)[nH]c(=O)n4Cc3ccc(F)cc3)cc2)CC1", "inhibition": "65.8% (active)"}, {"smiles": "CC(C)CN(C(=O)COC(=O)c1ccc(Cl)c(N)c1)c1c(N)n(Cc2ccccc2)c(=O)[nH]c1=O", "inhibition": "10.2%"}, {"smiles": "COc1ccc(N=Cc2c(O)[nH]c3ccccc23)cc1OC", "inhibition": "-17.8%"}, {"smiles": "CC12CCC(=O)N1C(C(=O)Nc1ccc(F)c(F)c1F)CS2", "note": "(stereo not given)", "inhibition": "-7.75%"}, {"smiles": "Cc1cccc(NC(=O)c2cc([N+](=O)[O-])ccc2N2CCN(C)CC2)c1", "inhibition": "2.53%"}, {"smiles": "CCOc1ccc2nc(N(CCN(C)C)C(=O)c3ccc4ccccc4c3)sc2c1", "inhibition": "26.5%"}, {"smiles": "C/C(=N\\NC(=O)Cc1ccc(Br)cc1)c1cccnc1", "inhibition": "-9.89%"}, {"smiles": "COc1ccc(CCNC(=O)CS(=O)(=O)Cc2nc(-c3ccc(C)cc3)oc2C)cc1OC", "inhibition": "5.37%"}, {"smiles": "CCCOc1ccc(C(=O)C(CCC(CNCC)C(=O)c2ccc(OCCC)cc2)CNCC)cc1", "note": "(stereo not given)", "inhibition": "56% (active)"}, {"smiles": "CSCCC(NC(=O)c1ccco1)C(=O)Nc1cc(C)ccn1", "note": "(stereo not given)", "inhibition": "-2.39%"}, {"smiles": "O=C(Nc1cccc2cccnc12)c1cccc(Cl)c1", "inhibition": "-33.4%"}, {"smiles": "O=C(CSc1cccc2cccnc12)N/N=C/c1cccnc1", "inhibition": "64.7% (active)"}, {"smiles": "c1ccc2c(c1)C(=NC1CCCCC1)NC2=NC1CCCCC1", "inhibition": "55.5% (active)"}, {"smiles": "Cc1csc(NC(=O)c2ccc(C)s2)n1", "inhibition": "-14.9%"}]}]}
